ChEMBL document CHEMBL4118021, “Studies of TAK1-centered polypharmacology with novel covalent TAK1 inhibitors” (Bioorg Med Chem, 2017)
Calls of active or inactive are those of the source. The calls are words filed in the database; no cut-off is given here.

How the values were obtained:
[1] = target: Serine/threonine-protein kinase RIO3 (Homo sapiens) (UniProt O14730); experiment: Inhibition of full length human RIOK3 (1 to 519 residues) expressed in bacterial expression system assessed as enzyme activity at 1 uM by KINOMEScan assay relative to control; design: scale not given: the % may be the effect or the level left
Outline: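 In vitro ATP-site competition binding assay (KinomeScan) across a panel of 456 kinases. Compound was tested at 1 and 10 μM. The read-out is the binding inhibition score relative to control.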

[2] = target: Ribosomal protein S6 kinase alpha-6 (Homo sapiens) (UniProt Q9UK32); experiment: Inhibition of human RSK4 (1 to 397 residues) expressed in mammalian expression system assessed as enzyme activity at 10 uM by KINOMEScan assay relative to control; design: scale not given: the % may be the effect or the level left
Outline: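 In vitro ATP-site competition binding assay across a panel of 456 kinases, with compound tested at 1 and 10 μM.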

[3] = target: T1, Mitogen-activated protein kinase kinase kinase 7 (Homo sapiens) (UniProt O43318); experiment: Inhibition of TAK1 in RA patient-derived synovial fibroblasts assessed as inhibition of poly(I:C)-induced cytokine secretion at 3 uM preincubated for 3 hrs followed by poly(I:C) stimulation measured after 18 hrs by sandwich immunoassay
T1 sequence (whole entry): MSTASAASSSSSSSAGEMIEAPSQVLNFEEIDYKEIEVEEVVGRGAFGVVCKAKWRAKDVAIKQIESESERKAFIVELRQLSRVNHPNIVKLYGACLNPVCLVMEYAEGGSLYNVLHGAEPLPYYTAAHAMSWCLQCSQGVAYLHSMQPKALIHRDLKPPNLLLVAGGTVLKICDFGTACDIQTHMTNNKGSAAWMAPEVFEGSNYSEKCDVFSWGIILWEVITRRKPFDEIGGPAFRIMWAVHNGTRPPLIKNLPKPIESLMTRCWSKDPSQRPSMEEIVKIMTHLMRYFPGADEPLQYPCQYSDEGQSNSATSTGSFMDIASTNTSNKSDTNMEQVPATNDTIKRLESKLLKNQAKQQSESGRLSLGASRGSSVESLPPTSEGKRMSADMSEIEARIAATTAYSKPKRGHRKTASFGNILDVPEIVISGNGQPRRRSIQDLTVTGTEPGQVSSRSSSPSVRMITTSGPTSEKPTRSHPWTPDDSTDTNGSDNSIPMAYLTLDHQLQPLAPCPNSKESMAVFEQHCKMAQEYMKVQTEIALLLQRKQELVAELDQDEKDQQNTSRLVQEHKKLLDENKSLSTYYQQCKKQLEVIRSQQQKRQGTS
Outline: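 Primary RA synovial fibroblasts (donor RA2159) seeded 1000 cells/well and grown ~24 h at 37 °C, 5% CO2. Starved overnight in basal medium, then ~4 h in basal medium with 0.1% BSA. Two adjacent wells pooled per replicate, in biological duplicate. Supernatants diluted 1:3 and run on Luminex 27-plex/21-plex sandwich immunoassays for 48 analytes, with spiked-ligand and mock-supernatant background controls.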

[4] = target: MAP/microtubule affinity-regulating kinase 3 (Homo sapiens) (UniProt P27448); experiment: Inhibition of MARK3 in human SKCO1 cells at 1 uM after 4 hrs using biotin labeled EVAIKIIDKTQLNPTSLQK probe by mass-spectrometric analysis relative to control; format: cell-based
[5] = target: Activated CDC42 kinase 1 (Homo sapiens) (UniProt Q07912); experiment: Inhibition of ACK in human SKCO1 cells at 1 uM after 4 hrs using biotin labeled TVSVAVKCLKPDVLSQPEAMDDFIR probe by mass-spectrometric analysis relative to control; format: cell-based
[6] = target: Heterogeneous nuclear ribonucleoprotein Q (Homo sapiens) (UniProt O60506); experiment: Binding affinity to SYNCRIP in human NCI-H358 cells at 1 uM by mass spectrometry based pull down assay; format: cell-based
[7] = target: E3 ubiquitin-protein ligase UBR4 (Homo sapiens) (UniProt Q5T4S7); experiment: Binding affinity to UBR4 in human NCI-H358 cells at 1 uM by mass spectrometry based pull down assay; format: cell-based
[8] = target: Glutathione S-transferase P (Homo sapiens) (UniProt P09211); experiment: Binding affinity to GSTP1 in human NCI-H23 cells at 1 uM by mass spectrometry based pull down assay; format: cell-based
Glutathione S-transferase P (Homo sapiens), sequence (P09211 2-210 limits assumed): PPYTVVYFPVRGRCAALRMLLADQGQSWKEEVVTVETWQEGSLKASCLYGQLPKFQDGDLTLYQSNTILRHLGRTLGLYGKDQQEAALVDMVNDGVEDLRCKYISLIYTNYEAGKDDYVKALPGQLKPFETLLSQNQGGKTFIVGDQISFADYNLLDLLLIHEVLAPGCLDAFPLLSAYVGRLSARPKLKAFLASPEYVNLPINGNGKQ

[9] = target: T2, 80S Ribosome (Homo sapiens) (UniProt P08865+P42677+P62753+P15880+P23396+P61247+P62701+P22090+P46782+P62081+P62241+P46781+P46783+P62280+P25398+P62277+P62263+P62841+P62244+P62249+P08708+P62269+P39019+P60866+P63220+P62266+P62847+P62851+P62854+P62979+P62857+P62273+P62861+P39023+P36578+P46777+Q02878+P18124+P62424+P62917+P32969+P27635+P62906+P62913+P30050+P26373+P40429+P50914+P61313+P18621+Q07020+Q02543+P84098+P46778+P35268+P62829+P62750+P83731+P61254+P61353+P46776+P46779+P47914+P62888+P62899+P62910+P49207+P42766+P18077+Q9Y3U8+P83881+P61927+P61513+P63173+P62891+P62945+P05388+P05386); experiment: Binding affinity to RPS17 in human NCI-H23 cells at 1 uM by mass spectrometry based pull down assay; format: cell-based
[10] = target: T2, 80S Ribosome (Homo sapiens); experiment: Binding affinity to RPL10 in human NCI-H358 cells at 1 uM by mass spectrometry based pull down assay; format: cell-based
[11] = target: Tropomyosin alpha-4 chain (Homo sapiens) (UniProt P67936); experiment: Binding affinity to TPM4 in human NCI-H23 cells at 1 uM by mass spectrometry based pull down assay; format: cell-based
[12] = target: Glycogen synthase kinase-3 beta (Homo sapiens) (UniProt P49841); experiment: Binding affinity to GSK3B in human NCI-H23 cells at 1 uM by mass spectrometry based pull down assay; format: cell-based
[13] = target: Small proline-rich protein 3 (Homo sapiens) (UniProt Q9UBC9); experiment: Binding affinity to SPRR3 in human NCI-H358 cells at 1 uM by mass spectrometry based pull down assay; format: cell-based
[14] = target: Clathrin light chain A (Homo sapiens) (UniProt P09496); experiment: Binding affinity to CLTA in human NCI-H358 cells at 1 uM by mass spectrometry based pull down assay; format: cell-based
[15] = target: E3 ubiquitin-protein ligase HUWE1 (Homo sapiens) (UniProt Q7Z6Z7); experiment: Binding affinity to HUWE1 in human NCI-H23 cells at 1 uM by mass spectrometry based pull down assay; format: cell-based
E3 ubiquitin-protein ligase HUWE1 (Homo sapiens), sequence (Q7Z6Z7 whole entry): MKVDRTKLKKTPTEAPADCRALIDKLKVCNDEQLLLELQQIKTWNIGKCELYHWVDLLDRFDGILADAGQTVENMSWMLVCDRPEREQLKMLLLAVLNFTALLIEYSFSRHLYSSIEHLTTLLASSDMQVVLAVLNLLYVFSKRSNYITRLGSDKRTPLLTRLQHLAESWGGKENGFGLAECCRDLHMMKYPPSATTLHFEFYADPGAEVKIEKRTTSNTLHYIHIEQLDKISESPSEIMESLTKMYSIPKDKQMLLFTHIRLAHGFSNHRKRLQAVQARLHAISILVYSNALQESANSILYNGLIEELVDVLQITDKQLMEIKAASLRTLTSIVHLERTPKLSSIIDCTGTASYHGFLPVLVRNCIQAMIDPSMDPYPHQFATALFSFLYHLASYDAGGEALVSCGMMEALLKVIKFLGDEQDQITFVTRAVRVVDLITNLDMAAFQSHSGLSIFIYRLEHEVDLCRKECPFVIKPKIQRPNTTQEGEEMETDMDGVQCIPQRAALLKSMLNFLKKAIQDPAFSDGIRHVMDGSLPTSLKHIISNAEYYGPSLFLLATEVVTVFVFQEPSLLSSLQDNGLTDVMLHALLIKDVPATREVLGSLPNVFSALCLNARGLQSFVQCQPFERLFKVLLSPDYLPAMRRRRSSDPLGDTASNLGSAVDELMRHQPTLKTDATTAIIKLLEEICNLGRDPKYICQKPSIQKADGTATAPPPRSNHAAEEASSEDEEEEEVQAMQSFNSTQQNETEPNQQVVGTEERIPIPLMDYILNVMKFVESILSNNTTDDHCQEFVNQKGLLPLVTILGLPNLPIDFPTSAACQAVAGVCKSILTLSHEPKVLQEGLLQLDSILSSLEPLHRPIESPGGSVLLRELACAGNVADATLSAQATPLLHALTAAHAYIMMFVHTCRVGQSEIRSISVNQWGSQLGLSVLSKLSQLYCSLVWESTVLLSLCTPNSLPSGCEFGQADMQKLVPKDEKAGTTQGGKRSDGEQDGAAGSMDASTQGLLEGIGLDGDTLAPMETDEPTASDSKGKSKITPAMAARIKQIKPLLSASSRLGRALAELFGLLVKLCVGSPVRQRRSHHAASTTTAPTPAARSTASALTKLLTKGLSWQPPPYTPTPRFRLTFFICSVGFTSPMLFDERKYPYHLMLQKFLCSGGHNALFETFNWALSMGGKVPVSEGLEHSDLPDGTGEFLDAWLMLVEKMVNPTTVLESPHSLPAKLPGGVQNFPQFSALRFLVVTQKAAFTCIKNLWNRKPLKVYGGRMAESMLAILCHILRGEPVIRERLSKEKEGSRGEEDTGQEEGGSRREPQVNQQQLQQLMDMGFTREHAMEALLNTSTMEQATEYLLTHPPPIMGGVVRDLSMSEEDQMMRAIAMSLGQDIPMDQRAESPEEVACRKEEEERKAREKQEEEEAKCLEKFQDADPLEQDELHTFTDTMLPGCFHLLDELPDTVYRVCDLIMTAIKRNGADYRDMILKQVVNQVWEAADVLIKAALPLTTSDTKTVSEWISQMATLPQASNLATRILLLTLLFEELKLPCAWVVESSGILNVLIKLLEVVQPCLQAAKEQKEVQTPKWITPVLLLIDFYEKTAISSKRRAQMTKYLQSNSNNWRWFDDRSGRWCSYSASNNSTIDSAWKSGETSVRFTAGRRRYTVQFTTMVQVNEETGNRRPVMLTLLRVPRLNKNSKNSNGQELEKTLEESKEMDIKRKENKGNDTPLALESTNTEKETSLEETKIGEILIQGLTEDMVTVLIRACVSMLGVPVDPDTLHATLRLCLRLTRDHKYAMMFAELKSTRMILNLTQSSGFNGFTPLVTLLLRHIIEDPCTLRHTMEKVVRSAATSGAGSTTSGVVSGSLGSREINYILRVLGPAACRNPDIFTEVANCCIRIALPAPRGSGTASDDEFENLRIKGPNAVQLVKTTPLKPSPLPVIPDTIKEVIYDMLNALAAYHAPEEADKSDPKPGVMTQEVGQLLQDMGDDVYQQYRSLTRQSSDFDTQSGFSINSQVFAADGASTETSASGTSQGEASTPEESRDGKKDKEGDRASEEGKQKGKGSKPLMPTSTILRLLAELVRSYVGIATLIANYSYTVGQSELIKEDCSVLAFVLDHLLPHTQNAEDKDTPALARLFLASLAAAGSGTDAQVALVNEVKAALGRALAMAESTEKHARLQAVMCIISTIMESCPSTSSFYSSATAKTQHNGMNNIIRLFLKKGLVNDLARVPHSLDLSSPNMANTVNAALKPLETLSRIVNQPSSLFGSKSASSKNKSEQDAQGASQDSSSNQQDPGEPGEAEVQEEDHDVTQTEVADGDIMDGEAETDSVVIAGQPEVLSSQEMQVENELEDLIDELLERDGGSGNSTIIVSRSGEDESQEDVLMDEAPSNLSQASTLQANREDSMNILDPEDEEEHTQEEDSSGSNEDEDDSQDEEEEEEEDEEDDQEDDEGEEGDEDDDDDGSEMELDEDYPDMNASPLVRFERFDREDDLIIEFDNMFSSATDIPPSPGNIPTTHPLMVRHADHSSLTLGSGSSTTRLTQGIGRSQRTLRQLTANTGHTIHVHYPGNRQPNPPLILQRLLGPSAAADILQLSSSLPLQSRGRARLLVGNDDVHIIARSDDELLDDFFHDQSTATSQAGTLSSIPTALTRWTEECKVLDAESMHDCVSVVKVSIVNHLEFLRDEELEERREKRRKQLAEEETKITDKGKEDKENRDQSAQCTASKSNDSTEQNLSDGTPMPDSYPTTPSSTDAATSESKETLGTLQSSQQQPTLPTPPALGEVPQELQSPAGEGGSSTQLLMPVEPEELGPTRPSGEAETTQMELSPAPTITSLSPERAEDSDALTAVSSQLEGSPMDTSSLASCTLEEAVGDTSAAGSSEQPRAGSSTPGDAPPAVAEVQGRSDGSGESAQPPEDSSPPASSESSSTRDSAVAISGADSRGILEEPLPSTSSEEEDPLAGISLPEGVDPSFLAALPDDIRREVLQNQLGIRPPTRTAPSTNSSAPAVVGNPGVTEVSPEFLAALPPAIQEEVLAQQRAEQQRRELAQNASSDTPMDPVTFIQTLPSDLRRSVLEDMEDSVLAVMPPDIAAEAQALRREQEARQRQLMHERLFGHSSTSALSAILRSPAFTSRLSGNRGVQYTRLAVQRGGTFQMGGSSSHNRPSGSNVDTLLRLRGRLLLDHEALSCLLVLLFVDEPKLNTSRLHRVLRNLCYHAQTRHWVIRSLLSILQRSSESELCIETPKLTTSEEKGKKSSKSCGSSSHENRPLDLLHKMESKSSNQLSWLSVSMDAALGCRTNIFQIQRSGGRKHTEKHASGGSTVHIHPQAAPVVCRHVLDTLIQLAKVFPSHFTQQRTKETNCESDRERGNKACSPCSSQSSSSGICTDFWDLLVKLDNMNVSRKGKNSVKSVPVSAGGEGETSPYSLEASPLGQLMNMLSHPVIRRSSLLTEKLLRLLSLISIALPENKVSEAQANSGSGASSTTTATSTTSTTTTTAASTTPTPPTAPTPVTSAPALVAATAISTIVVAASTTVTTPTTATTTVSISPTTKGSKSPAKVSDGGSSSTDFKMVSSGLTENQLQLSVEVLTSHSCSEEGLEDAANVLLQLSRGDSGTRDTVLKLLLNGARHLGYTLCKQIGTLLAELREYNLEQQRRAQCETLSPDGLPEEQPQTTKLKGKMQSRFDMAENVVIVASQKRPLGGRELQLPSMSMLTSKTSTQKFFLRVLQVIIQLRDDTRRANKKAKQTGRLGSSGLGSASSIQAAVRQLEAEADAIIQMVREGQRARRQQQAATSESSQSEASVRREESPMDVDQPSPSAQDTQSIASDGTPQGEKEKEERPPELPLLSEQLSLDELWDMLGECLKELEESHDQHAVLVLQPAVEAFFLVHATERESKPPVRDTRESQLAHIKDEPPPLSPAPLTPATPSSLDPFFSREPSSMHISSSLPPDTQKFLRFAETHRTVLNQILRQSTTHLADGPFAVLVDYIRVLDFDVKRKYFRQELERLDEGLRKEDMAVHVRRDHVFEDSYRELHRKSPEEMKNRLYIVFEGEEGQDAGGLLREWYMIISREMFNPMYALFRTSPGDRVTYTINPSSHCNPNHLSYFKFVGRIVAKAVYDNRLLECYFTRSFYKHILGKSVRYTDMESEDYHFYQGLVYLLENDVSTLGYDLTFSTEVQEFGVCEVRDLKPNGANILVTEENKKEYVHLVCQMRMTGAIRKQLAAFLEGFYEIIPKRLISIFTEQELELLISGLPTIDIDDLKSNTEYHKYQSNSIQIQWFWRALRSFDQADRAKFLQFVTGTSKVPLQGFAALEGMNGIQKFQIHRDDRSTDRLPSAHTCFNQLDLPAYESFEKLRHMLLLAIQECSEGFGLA

[16] = target: RuvB-like 1 (Homo sapiens) (UniProt Q9Y265); experiment: Binding affinity to RUVBL1 in human NCI-H23 cells at 1 uM by mass spectrometry based pull down assay; format: cell-based
RuvB-like 1 (Homo sapiens), sequence (Q9Y265 whole entry): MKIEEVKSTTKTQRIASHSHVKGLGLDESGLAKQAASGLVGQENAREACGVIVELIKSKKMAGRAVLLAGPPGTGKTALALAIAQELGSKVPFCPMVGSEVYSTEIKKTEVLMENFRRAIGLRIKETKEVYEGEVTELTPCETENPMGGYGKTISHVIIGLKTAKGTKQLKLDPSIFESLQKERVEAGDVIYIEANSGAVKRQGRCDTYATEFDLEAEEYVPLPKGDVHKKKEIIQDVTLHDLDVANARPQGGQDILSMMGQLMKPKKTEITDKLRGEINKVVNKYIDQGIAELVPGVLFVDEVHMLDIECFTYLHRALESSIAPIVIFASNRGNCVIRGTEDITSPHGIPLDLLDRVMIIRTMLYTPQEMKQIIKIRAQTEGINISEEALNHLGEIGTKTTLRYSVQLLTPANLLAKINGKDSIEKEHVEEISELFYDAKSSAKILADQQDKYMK

For COc1cc(O)c2c(c1)/C=C/C[C@H](O)[C@H](O)C(=O)/C=C\C[C@H](C)OC2=O, which Activity [1] is on record?
The Activity was 74%.

What about the Activity [2] of the same compound?
The Activity was 3%.

For C=CC(=O)Nc1ccccc1Oc1nc(Nc2cnn(CCOC)c2)ncc1Cl, which inhibition [3] is on record?
The inhibition was “Active”.

C=CC(=O)Nc1ccccc1Nc1nc(Nc2ccc(N3CCN(C)CC3)cc2)ncc1Cl was tested. Which inhibition [4] did it give?
The inhibition was 8.6%.

And the inhibition [5]?
Its inhibition is 45.1%.

For C=CC(=O)Nc1ccccc1Nc1nc(Nc2ccc(N3CCN(CCOCCOCCOCCNC(=O)CCCC[C@@H]4SC[C@@H]5NC(=O)N[C@@H]54)CC3)cc2)ncc1Cl, which Activity [6] is on record?
The Activity was “Active”.

And the Activity [7]?
The Activity was “Active”.

What about the Activity [8] of the same compound?
Its Activity is “Active”.

What about the Activity [9] of the same compound?
Its Activity is “Active”.

What about the Activity [10] of the same compound?
The Activity was “Active”.

And the Activity [11]?
The Activity was “Active”.

What about the Activity [12] of the same compound?
Its Activity is “Active”.

And the Activity [13]?
The Activity was “Active”.

And the Activity [14]?
Its Activity is “Active”.

And the Activity [15]?
The Activity was “Active”.

And the Activity [16]?
The Activity was “Active”.
